Test results from ChEMBL document CHEMBL1153179, “Optimization of orally bioavailable alkyl amine renin inhibitors” (Bioorg Med Chem Lett, 2010).
Activity calls are given as the source filed them. The rule behind the calls is not given here.

Experiments:
Renin [1] = biological target: T1, Renin (Homo sapiens, UniProt P00797); test: Inhibition of human recombinant renin assessed as decrease in plasma renin activity by competitive radioimmunoassay in presence of human plasma
T1 sequence (P00797 whole entry): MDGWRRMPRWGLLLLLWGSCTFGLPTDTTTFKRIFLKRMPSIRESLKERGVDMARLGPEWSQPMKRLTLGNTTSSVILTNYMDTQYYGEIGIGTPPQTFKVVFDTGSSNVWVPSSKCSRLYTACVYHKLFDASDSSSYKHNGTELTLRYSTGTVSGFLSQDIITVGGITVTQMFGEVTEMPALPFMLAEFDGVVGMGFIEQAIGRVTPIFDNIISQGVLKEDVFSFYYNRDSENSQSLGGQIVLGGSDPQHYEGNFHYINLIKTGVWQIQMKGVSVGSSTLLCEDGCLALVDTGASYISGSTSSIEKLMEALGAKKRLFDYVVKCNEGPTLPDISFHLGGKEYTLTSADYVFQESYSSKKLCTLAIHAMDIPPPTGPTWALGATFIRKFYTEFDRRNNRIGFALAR

[2] = Clearance in rat at 2 mg/kg, iv; type: ADME, organism-based; parameters: dose 2 mg/kg, route intravenous; conditions: in vivo
[3] = Volume of distribution at steady state in rat at 10 mg/kg, po or 2 mg/kg, iv; type: ADME, organism-based; conditions: in vivo, read-out: Vdss
Renin [4] = biological target: T1, Renin; test: Inhibition of trypsin-activated human recombinant renin
[5] = AUC (0 to t) in rat at 10 mg/kg, po; type: ADME, organism-based, Plasma; parameters: dose 10 mg/kg, route oral; conditions: plasma
[6] = Half life in rat at 10 mg/kg, po; type: ADME, organism-based; parameters: dose 10 mg/kg, route oral; conditions: in vivo
[7] = Clearance in cynomolgus monkey at 1 mg/kg, iv; type: ADME, organism-based, Macaca fascicularis; parameters: dose 1 mg/kg, route intravenous; conditions: in vivo
[8] = Cmax in cynomolgus monkey at 2 mg/kg, po; type: ADME, organism-based, Macaca fascicularis; parameters: dose 2 mg/kg, route oral; conditions: in vivo
[9] = Tmax in cynomolgus monkey at 2 mg/kg, po; type: ADME, organism-based, Macaca fascicularis; parameters: dose 2 mg/kg, route oral; conditions: in vivo
[10] = Oral bioavailability in cynomolgus monkey at 2 mg/kg; type: ADME, organism-based, Macaca fascicularis; conditions: in vivo
Rattus norvegicus [11] = test: Reduction in mean blood pressure in double transgenic rat model of hypertension at 10 mg/kg, po after 24 hrs; type: functional, organism-based; parameters: dose 10 mg/kg
In short: (§1)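 Double transgenic rats expressing human renin and human angiotensinogen (dTGR) given a single 10 mg/kg oral dose; mean arterial pressure followed over 24 h against vehicle-treated animals, with statistical significance assessed.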

[12] = AUC (0 to t) in cynomolgus monkey at 2 mg/kg, po; type: ADME, organism-based, Macaca fascicularis; parameters: dose 2 mg/kg, route oral; conditions: plasma
[13] = Half life in cynomolgus monkey at 2 mg/kg, po; type: ADME, organism-based, Macaca fascicularis; parameters: dose 2 mg/kg, route oral; conditions: in vivo
[14] = Volume of distribution at steady state in cynomolgus monkey at 1 mg/kg, iv or 2 mg/kg, po; type: ADME, organism-based, Macaca fascicularis; conditions: in vivo, read-out: VDss
[15] = AUC (0 to 32 hrs) in cynomolgus monkey at 2 mg/kg, po; type: ADME, organism-based, Macaca fascicularis; parameters: time < 32 hr, dose 2 mg/kg, route oral; conditions: plasma
[16] = Cmax in rat at 10 mg/kg, po; type: ADME, organism-based; parameters: dose 10 mg/kg, route oral; conditions: in vivo
[17] = Tmax in rat at 10 mg/kg, po; type: ADME, organism-based; parameters: dose 10 mg/kg, route oral; conditions: in vivo
[18] = Oral bioavailability in rat at 10 mg/kg; type: ADME, organism-based; conditions: in vivo
[19] = Selectivity for human recombinant renin over beta-secretase
[20] = Selectivity for human recombinant renin over cathepsin D
[21] = Selectivity for human recombinant renin over cathepsin E
[22] = Half life in human liver microsomes; type: ADME, Microsome
[23] = Cmax in cynomolgus monkey at 1 mg/kg, po; type: ADME, organism-based, Macaca fascicularis; parameters: dose 1 mg/kg, route oral; conditions: in vivo
[24] = Tmax in cynomolgus monkey at 1 mg/kg, po; type: ADME, organism-based, Macaca fascicularis; parameters: dose 1 mg/kg, route oral; conditions: in vivo
[25] = AUC (0 to t) in cynomolgus monkey at 1 mg/kg, po; type: ADME, organism-based, Macaca fascicularis; parameters: dose 1 mg/kg, route oral; conditions: plasma
[26] = Half life in cynomolgus monkey at 1 mg/kg, po; type: ADME, organism-based, Macaca fascicularis; parameters: dose 1 mg/kg, route oral; conditions: in vivo
[27] = Volume of distribution at steady state in cynomolgus monkey at 1 mg/kg, iv or 1 mg/kg, po; type: ADME, organism-based, Macaca fascicularis; conditions: in vivo, read-out: Vdss
[28] = Oral bioavailability in cynomolgus monkey at 1 mg/kg; type: ADME, organism-based, Macaca fascicularis; conditions: in vivo
In short: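 Cynomolgus monkeys were dosed with the fumarate salt orally at 1 mg/kg and intravenously at 1 mg/kg. Oral bioavailability (F, %) was reported alongside oral Cmax, tmax, AUC(0-t), oral t1/2, IV clearance and Vss.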

Rattus norvegicus [29] = test: Reduction in mean blood pressure in double transgenic rat model of hypertension at 10 mg/kg, po after >20 hrs; type: functional, organism-based; parameters: dose 10 mg/kg; in short: as §1

CNC[C@H](CC1CCCCC1)NC(=O)N1CCC[C@@H]([C@@](O)(CCCNC(C)=O)c2cccc(Cl)c2)C1
IC50 (Renin [1]): 16 nM | clearance [2]: 23 mL/min/kg | Vd [3]: 117 L/kg

CNC[C@H](CC1CCCCC1)NC(=O)N1CCC[C@@H]([C@@](O)(CCCNC(=O)N(C)C)c2cccc(Cl)c2)C1
IC50 (Renin [4]): 2260 nM

CCCC(=O)NCCC[C@@](O)(c1cccc(Cl)c1)[C@@H]1CCCN(C(=O)N[C@H](CNC)CC2CCCCC2)C1
IC50 (Renin [4]): 57 nM

CNC[C@H](CC1CCCCC1)NC(=O)N1CCC[C@@H]([C@@H](OCCNC(=O)OC)c2cccc(Cl)c2F)C1
IC50 (Renin [4]): 0.61 nM | IC50 (Renin [1]): 3.4 nM

COCCCOc1cc(C[C@@H](C[C@H](N)[C@@H](O)C[C@H](C(=O)NCC(C)(C)C(N)=O)C(C)C)C(C)C)ccc1OC
AUC(0-t) [5]: 21 ng·h/mL | half-life [6]: 13.5 h | clearance [7]: 2.5 mL/min/kg | Cmax [8]: 29.5 ng/mL | Tmax [9]: 1.3 h | bioavailability [10]: 1.4% | Activity (Rattus norvegicus [11]): Active | AUC(0-t) [12]: 154 ng·h/mL | half-life [13]: 9.8 h

CNC[C@H](CC1CCCCC1)NC(=O)N1CCC[C@@H]([C@@H](OCCNC(=O)OC)c2cc(F)ccc2F)C1
IC50 (Renin [4]): 0.62 nM | IC50 (Renin [1]): 2.7 nM

CNC[C@H](CC1CCCCC1)NC(=O)N1CCC[C@@H]([C@@H](OCCNC(=O)OC)c2ccccc2)C1
IC50 (Renin [4]): 1.17 nM | IC50 (Renin [1]): 2.9 nM

CCNC[C@H](CC1CCCCC1)NC(=O)N1CCC[C@@H]([C@@H](OCCNC(=O)OC)c2cccc(F)c2)C1
IC50 (Renin [4]): 2.1 nM | IC50 (Renin [1]): 18 nM

CCNC[C@H](CC1CCCCC1)NC(=O)N1CCC[C@@H]([C@@H](OCCNC(=O)OC)c2cccc(Cl)c2)C1
IC50 (Renin [4]): 0.87 nM | IC50 (Renin [1]): 7.7 nM

CNC[C@H](CC1CCCCC1)NC(=O)N1CCC[C@@H]([C@@](O)(CCCCOC)c2cccc(Cl)c2)C1
AUC(0-t) [5]: 472 ng·h/mL | clearance [7]: 5.2 mL/min/kg | Cmax [8]: 116 ng/mL | Tmax [9]: 2.7 h | Vd [14]: 6.1 L/kg | bioavailability [10]: 16% | AUC(0-t) at 32 h [15]: 615 ng·h/mL | half-life [13]: 15 h

CCC(=O)NCCC[C@@](O)(c1cccc(Cl)c1)[C@@H]1CCCN(C(=O)N[C@H](CNC)CC2CCCCC2)C1
IC50 (Renin [4]): 1.5 nM | IC50 (Renin [1]): 21 nM

CNC[C@H](CC1CCCCC1)NC(=O)N1CCC[C@@H]([C@@H](OCCNC(=O)OC)c2cccc(Cl)c2)C1
IC50 (Renin [4]): 0.48 nM | IC50 (Renin [1]): 0.82 nM | Cmax [16]: 94 ng/mL | Tmax [17]: 3 h | AUC(0-t) [5]: 301 ng·h/mL | half-life [6]: 9.7 h | clearance [2]: 36 mL/min/kg | Vd [3]: 19 L/kg | bioavailability [18]: 9.4% | Selectivity ratio [19]: > 1000 | Selectivity ratio [20]: > 1000 | Selectivity ratio [21]: > 1000 | half-life [22]: > 0.5 h | Cmax [23]: 33.3 ng/mL | Tmax [24]: 1 h | AUC(0-t) [25]: 130 ng·h/mL | half-life [26]: 29.2 h | clearance [7]: 11.7 mL/min/kg | Vd [27]: 9.8 L/kg | bioavailability [28]: 9.9% | Activity (Rattus norvegicus [29]): Active

CNC[C@H](CC1CCCCC1)NC(=O)N1CCC[C@@H]([C@@H](OCCNC(=O)OC)c2ccc(F)c(F)c2)C1
IC50 (Renin [4]): 2.5 nM | IC50 (Renin [1]): 16.6 nM

CNC[C@H](CC1CCCCC1)NC(=O)N1CCC[C@@H]([C@@](O)(CCCNC(=O)OC)c2cccc(Cl)c2)C1
IC50 (Renin [4]): 0.18 nM | IC50 (Renin [1]): 3.7 nM | Cmax [16]: 5 ng/mL | Tmax [17]: 0.9 h | AUC(0-t) [5]: 10 ng·h/mL | half-life [6]: 1.8 h | clearance [2]: 34 mL/min/kg | Vd [3]: 29 L/kg | bioavailability [18]: 0.3%

CCOC(=O)NCCC[C@@](O)(c1cccc(Cl)c1)[C@@H]1CCCN(C(=O)N[C@H](CNC)CC2CCCCC2)C1
IC50 (Renin [4]): 14 nM | IC50 (Renin [1]): 170 nM
